Columns and labels:
[1] = molecular target: C-C chemokine receptor type 5 (Homo sapiens, UniProt P51681); test: Inhibitory concentration for displacement of [125I]-MIP-1 alpha from recombinant human CC chemokine receptor 5 (CCR5) expressed in CHO cell; format: cell-based
Procedure, shortened: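 Competitive binding to CCR5 on CHO cell membranes, read as displacement of [125I]-labeled MIP-1α. IC50 values are means of triplicate determinations. Standard errors were normally <15% within an assay. Assay-to-assay variation was within ±2-fold, judged from a standard compound.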

HeLa [2] = test: Antiviral activities in a cell culture HIV-1 infectivity inhibition assay using HeLa cells plus 50% normal human serum; format: functional
HeLa [3] = test: Antiviral activities in a cell culture HIV-1 infectivity inhibition assay using HeLa cells; format: functional; conditions: Homo sapiens

C-C chemokine receptor type 5, sequence (P51681 whole entry): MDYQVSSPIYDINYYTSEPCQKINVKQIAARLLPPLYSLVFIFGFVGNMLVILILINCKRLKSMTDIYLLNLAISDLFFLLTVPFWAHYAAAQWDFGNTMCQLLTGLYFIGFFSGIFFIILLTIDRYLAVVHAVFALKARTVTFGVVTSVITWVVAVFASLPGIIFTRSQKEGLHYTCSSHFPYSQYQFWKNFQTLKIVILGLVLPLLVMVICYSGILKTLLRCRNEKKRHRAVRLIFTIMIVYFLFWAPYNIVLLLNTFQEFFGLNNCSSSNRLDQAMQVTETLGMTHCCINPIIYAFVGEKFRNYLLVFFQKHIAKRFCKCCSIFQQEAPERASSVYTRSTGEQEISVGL

Row | Structure (SMILES) | IC50 [1] [nM] | IC90 (HeLa [3]) [nM] | IC90 (HeLa [2]) [nM]
1 | CCn1nc(CC2CCCCC2)cc1C1CCN(C[C@H]2CN([C@@H](C(=O)O)C(C)C)C[C@@H]2c2cccc(F)c2)CC1 | 2.3 | 33 | > 300
2 | CC[C@H](C)[C@H](C(=O)O)N1C[C@H](CN2CCC(c3cc(Cc4ccc(S(=O)(=O)c5ccccc5)cc4)nn3CC)CC2)[C@@H](c2cccc(F)c2)C1 | 0.6 | < 0.14 | 11
3 | CC[C@@H](C)[C@H](C(=O)O)N1C[C@H](CN2CCC(c3cc(Cc4ccc(C(C)(C)C)cc4)nn3CC)CC2)[C@@H](c2cccc(F)c2)C1 | 0.8 | 1.2 | 300
4 | CCn1nc(Cc2ccc(Oc3ccccc3)cc2)cc1C1CCN(C[C@H]2CN([C@@H](C(=O)O)C3CCCCC3)C[C@@H]2c2cccc(F)c2)CC1 | 0.5 | 1.2 | 100
5 | CC[C@H](C)[C@H](C(=O)O)N1C[C@H](CN2CCC(c3cc(Cc4ccc5ccccc5c4)nn3CC)CC2)[C@@H](c2cccc(F)c2)C1 | 0.3 | < 0.14 | 300
6 | CCn1nc(Cc2cc(C(F)(F)F)cc(C(F)(F)F)c2)cc1C1CCN(C[C@H]2CN([C@@H](C(=O)O)C(C)C)C[C@@H]2c2cccc(F)c2)CC1 | 3.2 | 100 | > 300
7 | CCn1nc(Cc2ccc(OC3CCC3)cc2)cc1C1CCN(C[C@H]2CN([C@@H](C(=O)O)C(C)C)C[C@@H]2c2cccc(F)c2)CC1 | 0.6 | 1.2 | 100
8 | CCn1nc(Cc2ccc(F)cc2F)cc1C1CCN(C[C@H]2CN([C@@H](C(=O)O)C3CCCCC3)C[C@@H]2c2cccc(F)c2)CC1 | 1.5 | 0.4 | 33
9 | CCn1nc(Cc2ccc(OC3CC3)cc2)cc1C1CCN(C[C@H]2CN([C@@H](C(=O)O)C(C)(C)C)C[C@@H]2c2cccc(F)c2)CC1 | 0.4 | < 0.14 | 33
10 | CC[C@@H](C)[C@H](C(=O)O)N1C[C@H](CN2CCC(c3cc(Cc4ccc(O)cc4)nn3CC)CC2)[C@@H](c2cccc(F)c2)C1 | 0.6 | < 0.14 | 11
11 | CCn1nc(Cc2ccc(S(=O)(=O)c3ccccc3)cc2)cc1C1CCN(C[C@H]2CN([C@@H](C(=O)O)C(C)C)C[C@@H]2c2cccc(F)c2)CC1 | 1.3 | 0.4 | 33
12 | CCn1nc(Cc2ccc(OC(C)(C)C)cc2)cc1C1CCN(C[C@H]2CN([C@@H](C(=O)O)C(C)(C)C)C[C@@H]2c2cccc(F)c2)CC1 | 2 | 11 | 300
13 | CC[C@@H](C)[C@H](C(=O)O)N1C[C@H](CN2CCC(c3cc(Cc4cc(C(F)(F)F)cc(C(F)(F)F)c4)nn3CC)CC2)[C@@H](c2cccc(F)c2)C1 | 1.6 | 33 | > 300
14 | CCn1nc(Cc2ccc(C(F)(F)F)cc2)cc1C1CCN(C[C@H]2CN([C@@H](C(=O)O)C3CCCCC3)C[C@@H]2c2cccc(F)c2)CC1 | 1.5 | 0.4 | 33
15 | CCn1nc(Cc2ccc(OC)cc2)cc1C1CCN(C[C@H]2CN([C@@H](C(=O)O)C3CCCCC3)C[C@@H]2c2cccc(F)c2)CC1 | 1.1 | < 0.14 | 33
16 | CC[C@H](C)[C@H](C(=O)O)N1C[C@H](CN2CCC(c3cc(Cc4cccc(C#N)c4)nn3CC)CC2)[C@@H](c2cccc(F)c2)C1 | 0.9 | < 0.14 | 11
17 | CC[C@@H](C)[C@H](C(=O)O)N1C[C@H](CN2CCC(c3cc(Cc4cccc5ccccc45)nn3CC)CC2)[C@@H](c2cccc(F)c2)C1 | 0.2 | < 0.14 | 33
18 | CC[C@@H](C)[C@H](C(=O)O)N1C[C@H](CN2CCC(c3cc(Cc4ccc(OCc5ccccc5)cc4)nn3CC)CC2)[C@@H](c2cccc(F)c2)C1 | 0.5 | 3.7 | 100
19 | CCn1nc(Cc2ccc(OC3CC3)cc2)cc1C1CCN(C[C@H]2CN([C@@H](C(=O)O)C(C)C)C[C@@H]2c2cccc(F)c2)CC1 | 1 | 1.2 | 300

More lines, in order of falling IC50 [1], values ahead:

Row | IC50 [1] [nM] | IC90 (HeLa [3]) [nM] | Structure (SMILES) | IC90 (HeLa [2]) [nM]
20 | 5 | 100 | CCn1nc(Cc2ccc(F)cc2F)cc1C1CCN(C[C@H]2CN([C@@H](C(=O)O)C(C)C)C[C@@H]2c2cccc(F)c2)CC1 | > 300
21 | 3.9 | 0.4 | CCn1nc(Cc2cccnc2)cc1C1CCN(C[C@H]2CN([C@@H](C(=O)O)C3CCCCC3)C[C@@H]2c2cccc(F)c2)CC1 | 33
22 | 2.7 | 3.7 | CC[C@@H](C)[C@H](C(=O)O)N1C[C@H](CN2CCC(c3cc(Cc4cccc(CN)c4)nn3CC)CC2)[C@@H](c2cccc(F)c2)C1 | 33
23 | 2.6 | 11 | CCn1nc(Cc2cc(F)cc(F)c2)cc1C1CCN(C[C@H]2CN([C@@H](C(=O)O)C(C)C)C[C@@H]2c2cccc(F)c2)CC1 | 300
24 | 2.6 | 0.4 | CC[C@@H](C)[C@H](C(=O)O)N1C[C@H](CN2CCC(c3cc(Cc4ccc(OC)c(OC)c4)nn3CC)CC2)[C@@H](c2cccc(F)c2)C1 | 33
25 | 2.3 | 11 | CCn1nc(Cc2cc(C(F)(F)F)cc(C(F)(F)F)c2)cc1C1CCN(C[C@H]2CN([C@@H](C(=O)O)C(C)(C)C)C[C@@H]2c2cccc(F)c2)CC1 | > 300
26 | 1.3 | 3.7 | CCn1nc(Cc2ccc(Cl)cc2)cc1C1CCN(C[C@H]2CN([C@@H](C(=O)O)C(C)C)C[C@@H]2c2cccc(F)c2)CC1 | 300
27 | 1.1 | 0.4 | CC[C@@H](C)[C@H](C(=O)O)N1C[C@H](CN2CCC(c3cc(Cc4ccc(S(=O)(=O)c5ccccc5)cc4)nn3CC)CC2)[C@@H](c2cccc(F)c2)C1 | 33
28 | 1.1 | < 0.14 | CCn1nc(Cc2ccc(S(=O)(=O)c3ccccc3)cc2)cc1C1CCN(C[C@H]2CN([C@@H](C(=O)O)C(C)(C)C)C[C@@H]2c2cccc(F)c2)CC1 | 3.7
29 | 1 | < 0.14 | CCn1nc(Cc2cccc(F)c2)cc1C1CCN(C[C@H]2CN([C@@H](C(=O)O)C3CCCCC3)C[C@@H]2c2cccc(F)c2)CC1 | 33
30 | 0.8 | 3.7 | CCCOc1ccc(Cc2cc(C3CCN(C[C@H]4CN([C@@H](C(=O)O)C(C)C)C[C@@H]4c4cccc(F)c4)CC3)n(CC)n2)cc1 | > 300
31 | 0.7 | < 0.14 | CCn1nc(Cc2cccc(OC)c2)cc1C1CCN(C[C@H]2CN([C@@H](C(=O)O)C(C)(C)C)C[C@@H]2c2cccc(F)c2)CC1 | 33
32 | 0.6 | 1.2 | CCn1nc(Cc2ccc(OC(F)(F)F)cc2)cc1C1CCN(C[C@H]2CN([C@@H](C(=O)O)C(C)(C)C)C[C@@H]2c2cccc(F)c2)CC1 | 100
33 | 0.6 | 1.2 | CCn1nc(Cc2ccc(OCC(F)(F)F)cc2)cc1C1CCN(C[C@H]2CN([C@@H](C(=O)O)C(C)(C)C)C[C@@H]2c2cccc(F)c2)CC1 | 100
34 | 0.6 | 0.4 | CC[C@H](C)[C@H](C(=O)O)N1C[C@H](CN2CCC(c3cc(Cc4ccc(OCC(F)(F)F)cc4)nn3CC)CC2)[C@@H](c2cccc(F)c2)C1 | 33
35 | 0.6 | 11 | CCn1nc(Cc2ccc(Oc3ccccc3)cc2)cc1C1CCN(C[C@H]2CN([C@@H](C(=O)O)C(C)C)C[C@@H]2c2cccc(F)c2)CC1 | > 300
36 | 0.5 | < 0.14 | CC[C@H](C)[C@H](C(=O)O)N1C[C@H](CN2CCC(c3cc(Cc4ccc(C(F)(F)F)cc4)nn3CC)CC2)[C@@H](c2cccc(F)c2)C1 | 33
37 | 0.5 | < 0.14 | CC[C@H](C)[C@H](C(=O)O)N1C[C@H](CN2CCC(c3cc(Cc4ccc5c(c4)OCO5)nn3CC)CC2)[C@@H](c2cccc(F)c2)C1 | 100
38 | 0.5 | < 0.14 | CC[C@H](C)[C@H](C(=O)O)N1C[C@H](CN2CCC(c3cc(Cc4ccc(OC)c(C#N)c4)nn3CC)CC2)[C@@H](c2cccc(F)c2)C1 | 33
39 | 0.5 | < 0.14 | CCn1nc(Cc2ccc(OC(F)F)cc2)cc1C1CCN(C[C@H]2CN([C@@H](C(=O)O)C(C)C)C[C@@H]2c2cccc(F)c2)CC1 | 100
40 | 0.5 | < 0.14 | CCn1nc(Cc2ccc(OC(F)F)cc2)cc1C1CCN(C[C@H]2CN([C@@H](C(=O)O)C(C)(C)C)C[C@@H]2c2cccc(F)c2)CC1 | 11
41 | 0.5 | 3.7 | CC[C@@H](C)[C@H](C(=O)O)N1C[C@H](CN2CCC(c3cc(Cc4ccc(OCC(F)(F)F)cc4)nn3CC)CC2)[C@@H](c2cccc(F)c2)C1 | 100
42 | 0.3 | < 0.14 | CC[C@H](C)[C@H](C(=O)O)N1C[C@H](CN2CCC(c3cc(Cc4ccc(C)cc4)nn3CC)CC2)[C@@H](c2cccc(F)c2)C1 | 11
43 | 0.3 | < 0.14 | CC[C@@H](C)[C@H](C(=O)O)N1C[C@H](CN2CCC(c3cc(Cc4ccc(OC5CC5)cc4)nn3CC)CC2)[C@@H](c2cccc(F)c2)C1 | 33
44 | 0.2 | < 0.14 | CCn1nc(Cc2cccc3ccccc23)cc1C1CCN(C[C@H]2CN([C@@H](C(=O)O)C(C)(C)C)C[C@@H]2c2cccc(F)c2)CC1 | 11
45 | 0.2 | < 0.14 | CCn1nc(Cc2ccc(OC3CC3)cc2)cc1C1CCN(C[C@H]2CN([C@@H](C(=O)O)C3CCCCC3)C[C@@H]2c2cccc(F)c2)CC1 | 33
46 | 0.2 | < 0.14 | CCn1nc(Cc2ccc3ccccc3c2)cc1C1CCN(C[C@H]2CN([C@@H](C(=O)O)C(C)(C)C)C[C@@H]2c2cccc(F)c2)CC1 | 100

Reference: ChEMBL document CHEMBL1147446, “Antagonists of human CCR5 receptor containing 4-(pyrazolyl)piperidine side chains. Part 3: SAR studies on the benzylpyrazole segment” (Bioorg Med Chem Lett, 2004)
